Assay results as given in ChEMBL document CHEMBL5143527, “Discovery and optimization of cyclohexane-1,4-diamines as allosteric MALT1 inhibitors” (Eur J Med Chem, 2022).
Converted amounts (≈) assume the structure as drawn.

Key:
[1] = Lipophilicity, log D of compound at 7.4 by LC-MS analysis; assay type: physicochemical; conditions: pH 7.4
Procedure, shortened: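 ChromlogD at pH 7.4: retention time on an LCMS system with an aqueous mobile phase, converted to lipophilicity with a calibration curve.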

[2] = biological target: T1, Mucosa-associated lymphoid tissue lymphoma translocation protein 1 (Homo sapiens, UniProt Q9UDY8); assay: Inhibition of human MALT1 assessed as cleavage of substrate using fluorescent labeled Ac-LRSR-Rh110 peptide as substrate incubated for 30 mins followed by substrate addition and measured after 3 to 4 hrs by FRET assay
T1 sequence (Q9UDY8 whole entry): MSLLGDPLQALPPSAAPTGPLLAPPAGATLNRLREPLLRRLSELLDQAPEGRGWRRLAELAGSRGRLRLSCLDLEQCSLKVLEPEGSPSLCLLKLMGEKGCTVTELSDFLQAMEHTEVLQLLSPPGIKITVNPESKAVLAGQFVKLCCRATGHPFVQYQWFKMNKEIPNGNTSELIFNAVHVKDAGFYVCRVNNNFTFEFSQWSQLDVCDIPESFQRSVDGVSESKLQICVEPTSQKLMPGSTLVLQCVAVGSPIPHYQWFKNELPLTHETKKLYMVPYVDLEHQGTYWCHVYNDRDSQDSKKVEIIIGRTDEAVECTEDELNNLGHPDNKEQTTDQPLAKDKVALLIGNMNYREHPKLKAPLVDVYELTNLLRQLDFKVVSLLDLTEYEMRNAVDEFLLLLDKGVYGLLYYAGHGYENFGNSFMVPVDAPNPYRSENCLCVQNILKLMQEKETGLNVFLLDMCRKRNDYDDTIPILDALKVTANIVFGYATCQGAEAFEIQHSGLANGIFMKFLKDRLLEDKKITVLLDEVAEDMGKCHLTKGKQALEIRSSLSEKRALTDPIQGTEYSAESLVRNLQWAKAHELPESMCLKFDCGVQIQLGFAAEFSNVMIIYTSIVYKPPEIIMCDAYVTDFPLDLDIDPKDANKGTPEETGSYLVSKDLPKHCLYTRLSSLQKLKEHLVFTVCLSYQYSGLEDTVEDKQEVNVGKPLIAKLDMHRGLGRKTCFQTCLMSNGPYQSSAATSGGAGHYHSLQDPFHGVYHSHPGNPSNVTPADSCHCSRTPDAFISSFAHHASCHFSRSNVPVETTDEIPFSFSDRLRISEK
Procedure, shortened: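 Fluorogenic MALT1 cleavage assay with the tetrapeptide LRSR carrying rhodamine 110 and a non-fluorescent quencher; signal read as FRET. Horseradish peroxidase and resazurin redox counter-assays used to exclude artefacts. Values are the mean of at least three independent measurements, with standard deviation.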

[3] = Metabolic stability in human liver microsomes assessed as intrinsic clearance by LC-MS/MS analysis; assay type: ADME, Microsome; conditions: read-out: CLH
Procedure, shortened: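 Human liver microsomes, compound incubated; intrinsic clearance from disappearance of the parent compound over time.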

[4] = Metabolic stability in rat hepatocyte assessed as intrinsic clearance by LC-MS/MS analysis; assay type: ADME, cell-based; conditions: hepatocytes
Procedure, shortened: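 Rat hepatocytes, compound incubated; intrinsic clearance (per 10⁶ cells) from disappearance of the parent compound over time.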

[5] = Solubility of compound in PBS at pH 7.4 incubated for 20 to 24 hrs under shaking condition by LC-MS analysis; assay type: physicochemical; conditions: time 20-24 hrs
Procedure, shortened: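 Dried-DMSO solubility: 10 mM DMSO stock dried down, residue resolubilized in 0.1 M phosphate buffer, pH 7.4.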

[6] = biological target: T1, Mucosa-associated lymphoid tissue lymphoma translocation protein 1; assay: Inhibition of human MALT1 in human MCF7 cells assessed as MALT1 mediated cleavage of human A20 in cytosol by fluorescence microscopy; assay type: subcellular
Procedure, shortened: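 Cellular MALT1 activity in MCF7 cells, read as inhibition of MALT1-mediated cleavage of human A20.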

Structure (SMILES) | logD [1] | IC50 [2] | microsomal CLint [3] | CLH [4] | solubility [5] | IC50 [6]
FC(F)(F)c1nccc(N[C@H]2CC[C@@H](Nc3ccnc(C(F)(F)F)n3)CC2)n1 | 4.3 | 2.2 µM | < 3 µL/min/mg | < 1 10^-6uL/min | 37 µM (≈ 15 µg/mL) | –
FC(F)(F)c1nccc(N[C@H]2CC[C@@H](Nc3ccc4ncc(Cl)n4n3)CC2)n1 | 4.3 | 0.4 µM | 9.9 µL/min/mg | – | – | –
FC(F)(F)c1nccc(NCC2CCN(c3ccc4nnc(Cl)n4n3)CC2)n1 | 2.7 | 23 µM | 31 µL/min/mg | – | – | –
FC(F)(F)c1nccc(N[C@]23CC[C@](Nc4ccc5nnc(Cl)n5n4)(CC2)CC3)n1 | 3 | 4.2 µM | 11 µL/min/mg | – | – | –
FC(F)(F)c1nccc(N[C@H]2CC[C@@H](Nc3ccc4nnc(C5CC5)n4n3)CC2)n1 | 4.5 | 4.5 µM | < 3 µL/min/mg | – | – | –
FC(F)(F)c1cccc(N[C@H]2CC[C@@H](Nc3ccnc(C(F)(F)F)n3)CC2)c1 | > 5.3 | 1.8 µM | 7.5 µL/min/mg | – | – | –
FC(F)(F)c1nccc(N[C@H]2CC[C@@H](Nc3ccc4nnc(C(F)(F)F)n4n3)CC2)n1 | 3.8 | 1.8 µM | < 3 µL/min/mg | – | – | –
FC(F)(F)c1nccc(N[C@H]2CC[C@@H](Nc3ccc4nncn4n3)CC2)n1 | 1.7 | 35 µM | < 3 µL/min/mg | – | – | –
FC(F)(F)c1nccc(NC[C@H]2C[C@@H](Nc3ccc4nnc(Cl)n4n3)C2)n1 | 2.5 | 18 µM | 23 µL/min/mg | – | – | –
FC(F)(F)c1nccc(N[C@H]2CC[C@@H](Nc3cnc4ccccc4c3)CC2)n1 | 4.6 | 7.2 µM | 5.2 µL/min/mg | – | – | –
FC(F)(F)c1cccc(N[C@H]2CC[C@@H](Nc3ccc4nnc(Cl)n4n3)CC2)c1 | 5.2 | 1.4 µM | 9.2 µL/min/mg | – | – | –

Further lines, results first:

logD [1] | IC50 [2] | microsomal CLint [3] | CLH [4] | solubility [5] | IC50 [6] | Structure (SMILES)
2.8 | 0.8 µM | 29 µL/min/mg | – | – | 5.9 µM | CSc1nnc2ccc(N[C@H]3CC[C@@H](Nc4ccnc(C(F)(F)F)n4)CC3)nn12
2.2 | > 50 µM | 6.9 µL/min/mg | – | – | – | FC(F)(F)c1nccc(N[C@H]2C[C@@H](Nc3ccc4nnc(Cl)n4n3)C2)n1
3.5 | 7.2 µM | < 3 µL/min/mg | – | – | – | FC(F)(F)c1nccc(N[C@H]2CC[C@@H](Oc3ccc4nnc(Cl)n4n3)CC2)n1
2.6 | 6.1 µM | 50 µL/min/mg | – | – | – | FC(F)(F)c1nccc(NC2CCN(c3ccc4nnc(Cl)n4n3)CC2)n1
3.5 | 0.5 µM | 12 µL/min/mg | – | – | – | CN(c1ccc2nnc(Cl)n2n1)[C@H]1CC[C@@H](Nc2ccnc(C(F)(F)F)n2)CC1
3.4 | 1.1 µM | 17 µL/min/mg | – | – | – | FC(F)(F)c1nccc(N[C@@H]2CC[C@H](Nc3ccc4nnc(Cl)n4n3)C2)n1 (racemic)
